ChEMBL document CHEMBL4052637, “Discovery and Characterization of R/S-N-3-Cyanophenyl-N'-(6-tert-butoxycarbonylamino-3,4-dihydro-2,2-dimethyl-2H-1-benzopyran-4-yl)urea, a New Histone Deacetylase Class III Inhibitor Exerting Antiproliferative Activity against Cancer Cell Lines” (J Med Chem, 2017)
Calls of active or inactive are those of the source. No cut-off for these calls is given here.

Legend:
[1] = Selectivity index, ratio of IC50 for mouse astrocytes to IC50 for human T98G cells
[2] = Selectivity index, ratio of IC50 for mouse astrocytes to IC50 for human Hs683 cells
Hs 683 [3] = assay: Antiproliferative activity against human Hs683 cells after 72 hrs by MTT assay; format: functional, cell-based; conditions: Hs 683, 72 h
Summary of the method: (§1)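 MTT assay: cells in RPMI 1640 with 10% heat-inactivated FCS at 37 °C and 5% CO2 were seeded 24 h before treatment. They were exposed 72 h to compound at 0.01–100 μM, with DMSO as solvent.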

T98G = assay: Antiproliferative activity against human T98G cells after 72 hrs by MTT assay; format: functional, cell-based; summary of the method: as §1
[4] = Antiproliferative activity against human U373 cells after 72 hrs by MTT assay; format: functional, cell-based, U-373MG ATCC; conditions: U373 MG; summary of the method: as §1
[5] = Selectivity index, ratio of IC50 for mouse astrocytes to IC50 for human U373 cells
Hs 683 [6] = assay: Cell cycle arrest in human Hs683 cells assessed as accumulation at G1 phase at IC50 after 24 to 48 hrs by propidium iodide staining-based flow cytometry; format: functional
Summary of the method: (§2)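 Cells were exposed to compound at the IC50 for each line from the 72 h MTT assay, or to a reference HDAC inhibitor at 2 μM. Cell cycle distribution was analyzed after 24 and 48 h. Results are mean ± SD of three independent experiments, with p values against control cells.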

Hs 683 [7] = assay: Cell cycle arrest in human Hs683 cells assessed as accumulation at sub-G1 phase at IC50 for MTT assay after 24 to 48 hrs by propidium iodide staining-based flow cytometry; format: functional; summary of the method: as §2
U-373MG ATCC [8] = assay: Cell cycle arrest in human U373 cells assessed as accumulation at sub-G1 phase at IC50 for MTT assay after 24 to 48 hrs by propidium iodide staining-based flow cytometry; format: functional; summary of the method: as §2
[9] = biological target: T1, NAD-dependent protein deacetylase sirtuin-1 (Homo sapiens, UniProt Q96EB6); assay: Inhibition of N-terminal His-tagged recombinant human SIRT-1 expressed in Escherichia coli using Fluor-de-Lys-SIRT1 as substrate after 15 mins by fluorescence assay
T1 sequence (Q96EB6 whole entry): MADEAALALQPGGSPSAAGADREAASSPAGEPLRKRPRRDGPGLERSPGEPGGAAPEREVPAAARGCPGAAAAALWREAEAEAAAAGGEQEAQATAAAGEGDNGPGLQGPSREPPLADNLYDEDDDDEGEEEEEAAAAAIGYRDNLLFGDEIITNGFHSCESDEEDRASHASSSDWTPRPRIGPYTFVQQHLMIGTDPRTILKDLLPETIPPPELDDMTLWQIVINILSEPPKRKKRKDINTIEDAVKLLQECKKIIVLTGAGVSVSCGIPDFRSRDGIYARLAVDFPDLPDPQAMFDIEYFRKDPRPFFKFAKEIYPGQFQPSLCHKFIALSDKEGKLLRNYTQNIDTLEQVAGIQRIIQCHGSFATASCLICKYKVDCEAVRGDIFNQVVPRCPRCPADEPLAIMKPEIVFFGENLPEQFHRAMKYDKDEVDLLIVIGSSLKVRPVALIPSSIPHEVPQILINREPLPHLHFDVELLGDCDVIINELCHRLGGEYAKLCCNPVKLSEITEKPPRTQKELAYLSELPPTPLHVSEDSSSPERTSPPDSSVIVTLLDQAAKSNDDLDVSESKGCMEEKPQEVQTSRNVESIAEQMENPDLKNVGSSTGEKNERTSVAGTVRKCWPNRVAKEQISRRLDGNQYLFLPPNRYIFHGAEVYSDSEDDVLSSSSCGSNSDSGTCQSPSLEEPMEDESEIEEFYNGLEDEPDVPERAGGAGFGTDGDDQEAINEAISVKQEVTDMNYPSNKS

[10] = biological target: T2, NAD-dependent protein deacetylase sirtuin-2 (Homo sapiens, UniProt Q8IXJ6); assay: Inhibition of N-terminal His-tagged recombinant human SIRT-2 expressed in Escherichia coli using Fluor-de-Lys-SIRT1 as substrate after 15 mins by fluorescence assay
T2 sequence (Q8IXJ6 whole entry): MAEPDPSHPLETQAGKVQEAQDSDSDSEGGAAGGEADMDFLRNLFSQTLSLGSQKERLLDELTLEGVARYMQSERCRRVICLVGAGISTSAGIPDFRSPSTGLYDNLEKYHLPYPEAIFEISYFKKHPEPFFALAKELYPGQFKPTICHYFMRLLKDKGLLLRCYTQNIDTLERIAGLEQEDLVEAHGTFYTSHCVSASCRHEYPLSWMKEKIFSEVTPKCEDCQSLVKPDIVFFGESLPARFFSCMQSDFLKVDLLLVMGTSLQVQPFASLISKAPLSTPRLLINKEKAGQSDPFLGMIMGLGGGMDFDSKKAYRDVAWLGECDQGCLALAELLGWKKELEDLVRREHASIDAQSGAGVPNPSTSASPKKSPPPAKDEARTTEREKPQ

[11] = biological target: NAD-dependent protein deacetylase sirtuin-3, mitochondrial (Homo sapiens, UniProt Q9NTG7); assay: Inhibition of N-terminal His-tagged recombinant human SIRT-3 expressed in Escherichia coli using Fluor-de-Lys-SIRT1 as substrate after 15 mins by fluorescence assay
Hs 683 [12] = assay: Cell cycle arrest in human Hs683 cells assessed as accumulation at G2/M phase at IC50 after 24 to 48 hrs by propidium iodide staining-based flow cytometry; format: functional; summary of the method: as §2
U-373MG ATCC [13] = assay: Cell cycle arrest in human U373 cells assessed as accumulation at G2/M phase at IC50 after 24 to 48 hrs by propidium iodide staining-based flow cytometry; format: functional; summary of the method: as §2

Chain of NAD-dependent protein deacetylase sirtuin-3, mitochondrial (Q9NTG7 whole entry): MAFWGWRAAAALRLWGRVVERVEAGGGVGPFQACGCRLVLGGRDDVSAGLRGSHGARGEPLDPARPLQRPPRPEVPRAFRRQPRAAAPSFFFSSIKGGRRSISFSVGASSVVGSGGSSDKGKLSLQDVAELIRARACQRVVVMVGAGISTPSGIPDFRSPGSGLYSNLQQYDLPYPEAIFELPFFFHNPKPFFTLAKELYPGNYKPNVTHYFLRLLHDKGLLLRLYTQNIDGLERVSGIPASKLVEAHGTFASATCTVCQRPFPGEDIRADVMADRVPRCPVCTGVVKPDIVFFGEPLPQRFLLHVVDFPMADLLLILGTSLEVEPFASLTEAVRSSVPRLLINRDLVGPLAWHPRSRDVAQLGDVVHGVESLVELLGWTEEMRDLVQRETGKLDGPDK

SMILES | IC50 (Hs 683 [3]) [µM] | IC50 (T98G) [µM] | IC50 [4] [µM] | further results
CC(C)(C)OC(=O)Nc1ccc2c(c1)C(NC(=O)Nc1ccc(C(F)(F)F)cc1)CC(C)(C)O2 (racemic) | 11 | 15 | 10 | Ratio IC50 [1]: >10; Ratio IC50 [2]: >10; Ratio IC50 [5]: >10
NC(=O)C1CCCc2c1[nH]c1ccc(Cl)cc21 (centres undefined) | 116 | – | 157 | Activity (Hs 683 [6]): Active; Activity (Hs 683 [7]): inactive; Activity (U-373MG ATCC [8]): inactive
CC1(C)CC(NC(=S)Nc2ccc([N+](=O)[O-])cc2)c2cc(Cl)ccc2O1 (centres undefined) | – | – | – | IC50 [9]: > 200 µM; IC50 [10]: > 200 µM
CC(C)OC(=O)Nc1ccc2c(c1)C(NC(=O)Nc1cccc(C#N)c1)CC(C)(C)O2 (centres undefined) | – | – | – | IC50 [9]: 54.8 µM; IC50 [10]: 22.7 µM
CC(C)(C)OC(=O)Nc1ccc2c(c1)C(NC(=O)Nc1ccc(Cl)cc1)CC(C)(C)O2 (centres undefined) | 26 | 26 | 22 | –
CC(C)(C)OC(=O)Nc1ccc2c(c1)C(NC(=O)Nc1cccc([N+](=O)[O-])c1)CC(C)(C)O2 (racemic) | 16 | 7 | 1 | Ratio IC50 [1]: <5; Ratio IC50 [2]: <5; Ratio IC50 [5]: <5; IC50 [9]: > 200 µM; IC50 [10]: 99.8 µM
CCOC(=O)Nc1ccc2c(c1)C(NC(=O)Nc1cccc(C#N)c1)CC(C)(C)O2 (centres undefined) | – | – | – | IC50 [9]: 109 µM; IC50 [10]: 51.1 µM
CC1(C)CC(NC(=O)Nc2cccc(C#N)c2)c2ccccc2O1 (racemic) | 31 | 32 | 38 | –
COc1ccccc1NC(=O)NC1CC(C)(C)Oc2ccc(NC(=O)OC(C)(C)C)cc21 (racemic) | 59 | 39 | 30 | –
CC(C)(C)OC(=O)Nc1ccc2c(c1)C(NC(=O)Nc1cccc(Br)c1)CC(C)(C)O2 (racemic) | 18 | 26 | 22 | –
CC(C)(C)OC(=O)Nc1ccc2c(c1)C(NC(=O)Nc1ccccc1[N+](=O)[O-])CC(C)(C)O2 (racemic) | 13 | 22 | 12 | Ratio IC50 [1]: >10; Ratio IC50 [2]: >10; Ratio IC50 [5]: >10
CC(C)(C)OC(=O)Nc1ccc2c(c1)C(NC(=O)Nc1cccc(CN)c1)CC(C)(C)O2 (racemic) | 95 | > 100 | > 100 | –
Cc1ccc(C(=O)Nc2ccc(S(=O)(=O)O)c3cc(S(=O)(=O)O)cc(S(=O)(=O)O)c23)cc1NC(=O)c1cccc(NC(=O)Nc2cccc(C(=O)Nc3cc(C(=O)Nc4ccc(S(=O)(=O)O)c5cc(S(=O)(=O)O)cc(S(=O)(=O)O)c45)ccc3C)c2)c1 [SURAMIN] | – | – | – | IC50 [10]: 13 µM; IC50 [11]: > 200 µM
CC1(C)CC(NC(=O)Nc2cccc(C#N)c2)c2cc(N)ccc2O1 (racemic) | > 100 | > 100 | > 100 | –
CC1(C)CC(NC(=O)Nc2cccc(C#N)c2)c2cc(NC=O)ccc2O1 (racemic) | > 100 | > 100 | > 100 | –
CC(C)(C)OC(=O)Nc1ccc2c(c1)C(NC(=O)Nc1cccc(Cl)c1)CC(C)(C)O2 (centres undefined) | 12 | 20 | 18 | Ratio IC50 [1]: >12; Ratio IC50 [2]: >12; Ratio IC50 [5]: >12; IC50 [9]: 32.1 µM; IC50 [10]: 18.5 µM
CC(C)(C)OC(=O)Nc1ccc2c(c1)C(NC(=O)Nc1cccc(N)c1)CC(C)(C)O2 (racemic) | 91 | > 100 | 97 | –
CC(C)(C)OC(=O)Nc1ccc2c(c1)C(NC(=O)Nc1ccc([N+](=O)[O-])cc1)CC(C)(C)O2 (racemic) | 20 | 26 | 24 | –
CC(C)(C)OC(=O)Nc1ccc2c(c1)C(NC(=O)Nc1ccc(C#N)cc1)CC(C)(C)O2 (centres undefined) | 18 | 26 | 10 | Ratio IC50 [1]: >10; Ratio IC50 [2]: >10; Ratio IC50 [5]: >10; IC50 [9]: 121 µM; IC50 [10]: 110 µM
CC(C)(C)OC(=O)Nc1ccc2c(c1)C(NC(=O)Nc1ccccc1Cl)CC(C)(C)O2 (racemic) | 34 | 88 | 59 | –
CC(C)(C)OC(=O)Nc1ccc2c(c1)C(NC(=O)Nc1cccc(F)c1)CC(C)(C)O2 (racemic) | 19 | 26 | 20 | –
N#C/C(=C\c1ccc(-c2cc(Cl)ccc2Cl)o1)C(=O)Nc1cccc2ncccc12 | 80.2 | – | 47.6 | IC50 [9]: 98.1 µM; Activity (Hs 683 [7]): Active; Activity (U-373MG ATCC [8]): Active; Activity (Hs 683 [12]): Active; Activity (U-373MG ATCC [13]): Active
COc1ccc(NC(=O)NC2CC(C)(C)Oc3ccc(NC(=O)OC(C)(C)C)cc32)cc1 (racemic) | 62 | 49 | 33 | –
CC(NC(=O)c1ccccc1/N=C/c1c(O)ccc2ccccc12)c1ccccc1 (centres undefined) [SIRTINOL] | 33.9 | – | 39.3 | Activity (Hs 683 [6]): Active; Activity (Hs 683 [7]): inactive; Activity (U-373MG ATCC [8]): inactive; Activity (Hs 683 [12]): Active; Activity (U-373MG ATCC [13]): Active
COC(=O)Nc1ccc2c(c1)C(NC(=O)Nc1cccc(C#N)c1)CC(C)(C)O2 (centres undefined) | – | – | – | IC50 [9]: 110 µM; IC50 [10]: 49.4 µM
CC(C)(C)OC(=O)Nc1ccc2c(c1)C(NC(=O)Nc1cccc(C(F)(F)F)c1)CC(C)(C)O2 (racemic) | 9 | 21 | 9 | Ratio IC50 [1]: <2; Ratio IC50 [2]: <2; Ratio IC50 [5]: <2
CC(C)(C)OC(=O)Nc1ccc2c(c1)C(NC(=O)Nc1ccccc1C(F)(F)F)CC(C)(C)O2 (racemic) | – | – | > 100 | –
CC(C)(C)OC(=O)Nc1ccc2c(c1)C(NC(=O)Nc1ccccc1C#N)CC(C)(C)O2 (racemic) | 54 | 67 | 45 | –
COc1cccc(NC(=O)NC2CC(C)(C)Oc3ccc(NC(=O)OC(C)(C)C)cc32)c1 (racemic) | 37 | > 100 | 30 | –
